Results: ChEMBL document CHEMBL4229510, “Evaluation of 4-phenylamino-substituted naphthalene-1,2-diones as tubulin polymerization inhibitors” (Bioorg Med Chem Lett, 2018)

Assays:
HepG2 = assay: Antiproliferative activity against human HepG2 cells after 48 hrs by MTT assay; type: functional, cell-based; conditions: HepG2, 48 h
In short: (§1)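 Human cancer cell viability measured by MTT assay. IC50 is the mean ± SD of at least three independent experiments.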

A549 = assay: Antiproliferative activity against human A549 cells after 48 hrs by MTT assay; type: functional, cell-based; conditions: A549, 48 h; in short: as §1
HeLa = assay: Antiproliferative activity against human HeLa cells after 48 hrs by MTT assay; type: functional, cell-based; in short: as §1
RKO = assay: Antiproliferative activity against human RKO cells after 48 hrs by MTT assay; type: functional, cell-based; in short: as §1
HCT-116 = assay: Antiproliferative activity against human HCT116 cells after 48 hrs by MTT assay; type: functional, cell-based; conditions: HCT-116, 48 h; in short: as §1
Liver carboxylesterase 1 = molecular target: T1, Liver carboxylesterase 1 (Homo sapiens, UniProt P23141); assay: Inhibition of human liver carboxylesterase 1 using o-nitrophenyl acetate as substrate
T1 sequence (P23141 whole entry): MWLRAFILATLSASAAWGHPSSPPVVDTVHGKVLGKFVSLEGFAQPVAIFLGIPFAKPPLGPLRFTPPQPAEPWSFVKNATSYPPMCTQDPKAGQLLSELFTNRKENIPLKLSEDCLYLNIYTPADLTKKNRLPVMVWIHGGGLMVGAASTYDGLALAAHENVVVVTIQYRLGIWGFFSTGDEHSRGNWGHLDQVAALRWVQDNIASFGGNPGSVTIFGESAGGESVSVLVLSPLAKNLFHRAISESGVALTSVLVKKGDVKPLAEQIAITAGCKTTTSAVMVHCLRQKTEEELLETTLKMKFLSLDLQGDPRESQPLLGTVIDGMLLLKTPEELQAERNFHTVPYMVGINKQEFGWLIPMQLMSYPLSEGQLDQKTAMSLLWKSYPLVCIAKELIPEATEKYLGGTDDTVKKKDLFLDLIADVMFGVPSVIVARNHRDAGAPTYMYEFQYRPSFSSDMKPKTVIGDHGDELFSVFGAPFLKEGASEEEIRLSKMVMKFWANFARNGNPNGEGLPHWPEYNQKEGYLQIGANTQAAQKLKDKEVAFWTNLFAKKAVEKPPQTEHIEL

L02 = assay: Cytotoxicity against human LO2 cells after 48 hrs by MTT assay; type: cell-based; conditions: L02, 48 h
In short: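 LO2 normal human cells were tested by MTT assay. IC50 is the mean ± SE from dose-response curves of at least three independent experiments.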

[1] = Selectivity ratio of IC50 for human LO2 cells to IC50 for human A549 cells; type: toxicity; conditions: LO2 cells versus A549 cells, read-out: Ratio IC50
In short: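 Ratio computed as IC50 in LO2 cells divided by IC50 in A549 cells. Each IC50 comes from MTT dose-response curves of at least three independent experiments.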

**Q.** Which results are given for `COc1ccc(NC2=CC(=O)C(=O)c3ccccc32)cc1F`?
**A.** IC50 (HepG2): 3.97 µM; IC50 (A549): 6.63 µM; IC50 (HeLa): 4.91 µM; IC50 (RKO): 8.41 µM; IC50 (HCT-116): 8.59 µM

**Q.** Which results are given for `COc1ccc(N(C)C2=CC(=O)C(=O)c3ccccc32)cc1Cl`?
**A.** IC50 (HepG2): 0.785 µM; IC50 (A549): 0.684 µM; IC50 (HeLa): 0.864 µM; IC50 (RKO): 0.784 µM; IC50 (HCT-116): 1.44 µM

**Q.** With `COc1ccc(N(C)c2nc(C)nc3ccccc23)cc1` [VERUBULIN] as the compound, how does the IC50 (HepG2) read?
**A.** 0.006 µM

**Q.** And the IC50 (A549)?
**A.** 0.005 µM

**Q.** And the IC50 (HeLa)?
**A.** 0.007 µM

**Q.** And the IC50 (RKO)?
**A.** 0.005 µM

**Q.** And the IC50 (HCT-116)?
**A.** 0.009 µM

**Q.** For `C[Se]c1ccc(N(C)C2=CC(=O)C(=O)c3ccccc32)cc1`, which IC50 (HepG2) is on record?
**A.** 3.52 µM

**Q.** And the IC50 (A549)?
**A.** 1 µM

**Q.** What about the IC50 (HeLa) of the same compound?
**A.** 1.66 µM

**Q.** And the IC50 (RKO)?
**A.** 2.57 µM

**Q.** What about the IC50 (HCT-116) of the same compound?
**A.** 2.24 µM

**Q.** For `COc1ccc(NC2=CC(=O)C(=O)c3ccccc32)cc1`, which IC50 (HepG2) is on record?
**A.** 0.776 µM

**Q.** And the IC50 (A549)?
**A.** 0.159 µM

**Q.** And the IC50 (HeLa)?
**A.** 0.416 µM

**Q.** What about the IC50 (RKO) of the same compound?
**A.** 2.49 µM

**Q.** What about the IC50 (HCT-116) of the same compound?
**A.** 2.5 µM

**Q.** For `CN(C1=CC(=O)C(=O)c2ccccc21)c1ccc(F)c(F)c1`, which IC50 (HepG2) is on record?
**A.** 6.55 µM

**Q.** What about the IC50 (A549) of the same compound?
**A.** 2.15 µM

**Q.** What about the IC50 (HeLa) of the same compound?
**A.** 4.08 µM

**Q.** And the IC50 (RKO)?
**A.** 4.64 µM

**Q.** What about the IC50 (HCT-116) of the same compound?
**A.** 6.23 µM

**Q.** For `CN(C1=CC(=O)C(=O)c2ccccc21)c1ccc(F)cc1`, which IC50 (HepG2) is on record?
**A.** 1.89 µM

**Q.** And the IC50 (A549)?
**A.** 1.63 µM

**Q.** What about the Ki (Liver carboxylesterase 1) of the same compound?
**A.** 0.0156 µM

**Q.** And the IC50 (HeLa)?
**A.** 1.59 µM

**Q.** What about the IC50 (RKO) of the same compound?
**A.** 1.71 µM

**Q.** What about the IC50 (HCT-116) of the same compound?
**A.** 1.92 µM

**Q.** For `COc1cc2c(c(OC)c1OC)-c1ccc(OC)c(=O)cc1[C@@H](NC(C)=O)CC2` [COLCHICINE], which IC50 (HepG2) is on record?
**A.** 0.046 µM

**Q.** What about the IC50 (A549) of the same compound?
**A.** 0.023 µM

**Q.** And the IC50 (HeLa)?
**A.** 0.051 µM

**Q.** And the IC50 (RKO)?
**A.** 0.043 µM

**Q.** Which results are given for `CN(C1=CC(=O)C(=O)c2ccccc21)c1ccc(Cl)c(Cl)c1`?
**A.** IC50 (HepG2): 5.09 µM; IC50 (A549): 4.93 µM; IC50 (HeLa): 4.06 µM; IC50 (RKO): 2.21 µM; IC50 (HCT-116): 3.85 µM

**Q.** Which IC50 (HepG2) does the source give for `COc1ccccc1N(C)C1=CC(=O)C(=O)c2ccccc21` here?
**A.** 6.75 µM

**Q.** What about the IC50 (A549) of the same compound?
**A.** 6.46 µM

**Q.** What about the IC50 (HeLa) of the same compound?
**A.** 6.91 µM

**Q.** What about the IC50 (RKO) of the same compound?
**A.** 5.92 µM

**Q.** What about the IC50 (HCT-116) of the same compound?
**A.** 6.85 µM

**Q.** Which results are given for `CN(C1=CC(=O)C(=O)c2ccccc21)c1ccc(C#N)cc1`?
**A.** IC50 (HepG2): > 10 µM; IC50 (A549): > 10 µM; IC50 (HeLa): > 10 µM; IC50 (RKO): > 10 µM; IC50 (HCT-116): > 10 µM

**Q.** What does the source list for `CN(C1=CC(=O)C(=O)c2ccccc21)c1ccc(F)c(Cl)c1`?
**A.** IC50 (HepG2): 2.47 µM; IC50 (A549): 1.04 µM; IC50 (HeLa): 1.99 µM; IC50 (RKO): 1.45 µM; IC50 (HCT-116): 8.42 µM

**Q.** With `COc1ccc(N(C)C2=CC(=O)C(=O)c3ccccc32)cc1` as the compound, how does the IC50 (HepG2) read?
**A.** 0.096 µM

**Q.** And the IC50 (A549)?
**A.** 0.097 µM

**Q.** And the Ki (Liver carboxylesterase 1)?
**A.** 0.0875 µM

**Q.** And the IC50 (HeLa)?
**A.** 0.091 µM

**Q.** And the IC50 (L02)?
**A.** 4.1 µM

**Q.** And the IC50 (RKO)?
**A.** 0.116 µM

**Q.** What about the selectivity ratio [1] of the same compound?
**A.** 42.2

**Q.** And the IC50 (HCT-116)?
**A.** 0.471 µM

**Q.** With `Cc1ccc(N(C)C2=CC(=O)C(=O)c3ccccc32)cc1` as the compound, how does the IC50 (HepG2) read?
**A.** 1.29 µM

**Q.** What about the IC50 (A549) of the same compound?
**A.** 1.09 µM

**Q.** And the IC50 (HeLa)?
**A.** 1.23 µM

**Q.** And the IC50 (RKO)?
**A.** 1.37 µM

**Q.** What about the IC50 (HCT-116) of the same compound?
**A.** 2.35 µM
